Measurements taken from ChEMBL document CHEMBL1759892 (Bioorg Med Chem Lett, 2011).

Legend:
Cytochrome P450 2D6 = Cytochrome P450 2D6 (Homo sapiens, UniProt P10635); assay: Inhibition of CYP2D6; format: ADME
Cytochrome P450 3A4 = Cytochrome P450 3A4 (Homo sapiens, UniProt P08684); assay: Inhibition of CYP3A4; format: ADME
Cytochrome P450 2C19 = Cytochrome P450 2C19 (Homo sapiens, UniProt P33261); assay: Inhibition of CYP2C19; format: ADME
Cytochrome P450 2C9 = Cytochrome P450 2C9 (Homo sapiens, UniProt P11712); assay: Inhibition of CYP2C9; format: ADME
Cytochrome P450 2C9, sequence (P11712 whole entry): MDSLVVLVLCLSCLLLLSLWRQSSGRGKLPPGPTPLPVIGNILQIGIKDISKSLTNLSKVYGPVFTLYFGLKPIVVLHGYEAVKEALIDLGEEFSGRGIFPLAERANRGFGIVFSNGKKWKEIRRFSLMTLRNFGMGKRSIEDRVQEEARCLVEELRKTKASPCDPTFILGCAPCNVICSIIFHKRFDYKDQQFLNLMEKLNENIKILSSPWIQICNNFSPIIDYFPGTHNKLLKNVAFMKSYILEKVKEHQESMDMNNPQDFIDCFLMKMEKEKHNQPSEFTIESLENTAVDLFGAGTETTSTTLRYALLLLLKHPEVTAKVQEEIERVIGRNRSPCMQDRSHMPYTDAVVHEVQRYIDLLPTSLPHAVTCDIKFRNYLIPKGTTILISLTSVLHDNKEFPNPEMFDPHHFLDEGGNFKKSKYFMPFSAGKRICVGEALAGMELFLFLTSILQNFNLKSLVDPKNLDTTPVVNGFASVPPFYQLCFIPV

[1] = molecular target: Voltage-gated inwardly rectifying potassium channel KCNH2 (Homo sapiens, UniProt Q12809); assay: Inhibition of human ERG
Voltage-gated inwardly rectifying potassium channel KCNH2, sequence (Q12809 whole entry): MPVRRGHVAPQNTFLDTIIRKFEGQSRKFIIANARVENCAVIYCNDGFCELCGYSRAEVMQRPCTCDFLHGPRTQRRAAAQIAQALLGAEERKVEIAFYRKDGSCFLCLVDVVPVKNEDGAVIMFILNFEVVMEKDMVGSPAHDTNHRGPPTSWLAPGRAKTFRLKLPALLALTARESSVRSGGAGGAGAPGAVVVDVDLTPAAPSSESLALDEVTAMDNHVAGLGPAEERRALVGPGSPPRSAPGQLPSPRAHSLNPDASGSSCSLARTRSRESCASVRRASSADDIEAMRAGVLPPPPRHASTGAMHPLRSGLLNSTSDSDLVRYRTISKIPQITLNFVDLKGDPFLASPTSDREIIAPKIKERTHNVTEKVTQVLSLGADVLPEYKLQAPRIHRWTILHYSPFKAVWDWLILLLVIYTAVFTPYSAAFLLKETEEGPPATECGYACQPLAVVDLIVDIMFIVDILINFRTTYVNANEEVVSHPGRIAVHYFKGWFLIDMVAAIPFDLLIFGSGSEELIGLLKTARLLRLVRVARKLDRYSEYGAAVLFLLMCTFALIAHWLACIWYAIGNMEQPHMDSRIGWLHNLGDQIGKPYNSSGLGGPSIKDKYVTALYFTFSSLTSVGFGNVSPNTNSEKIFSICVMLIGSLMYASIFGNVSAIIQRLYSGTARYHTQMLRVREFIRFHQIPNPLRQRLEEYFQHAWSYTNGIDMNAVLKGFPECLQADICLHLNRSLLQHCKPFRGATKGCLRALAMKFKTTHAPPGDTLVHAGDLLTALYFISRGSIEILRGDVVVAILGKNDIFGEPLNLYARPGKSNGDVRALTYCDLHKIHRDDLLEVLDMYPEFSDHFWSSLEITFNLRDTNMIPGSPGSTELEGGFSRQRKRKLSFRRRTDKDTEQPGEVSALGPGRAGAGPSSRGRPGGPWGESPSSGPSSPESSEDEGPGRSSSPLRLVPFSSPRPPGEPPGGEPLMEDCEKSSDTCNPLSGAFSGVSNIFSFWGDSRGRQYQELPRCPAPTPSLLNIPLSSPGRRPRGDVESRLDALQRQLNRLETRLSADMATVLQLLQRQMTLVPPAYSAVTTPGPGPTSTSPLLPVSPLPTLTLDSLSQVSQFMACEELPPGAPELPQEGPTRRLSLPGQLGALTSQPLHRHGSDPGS

Salmonella typhimurium = assay: Genotoxicity in Salmonella Typhimurium by Ames test in presence of S9 fraction; format: toxicity, organism-based; details: salmonella enterica subsp. enterica serovar typhimurium
Adenosine receptor A2a = Adenosine receptor A2a (Homo sapiens, UniProt P29274); assay: Displacement of [3H]ZM241385 from human adenosine A2A receptor after 1 hr
Adenosine receptor A2a, sequence (P29274 whole entry): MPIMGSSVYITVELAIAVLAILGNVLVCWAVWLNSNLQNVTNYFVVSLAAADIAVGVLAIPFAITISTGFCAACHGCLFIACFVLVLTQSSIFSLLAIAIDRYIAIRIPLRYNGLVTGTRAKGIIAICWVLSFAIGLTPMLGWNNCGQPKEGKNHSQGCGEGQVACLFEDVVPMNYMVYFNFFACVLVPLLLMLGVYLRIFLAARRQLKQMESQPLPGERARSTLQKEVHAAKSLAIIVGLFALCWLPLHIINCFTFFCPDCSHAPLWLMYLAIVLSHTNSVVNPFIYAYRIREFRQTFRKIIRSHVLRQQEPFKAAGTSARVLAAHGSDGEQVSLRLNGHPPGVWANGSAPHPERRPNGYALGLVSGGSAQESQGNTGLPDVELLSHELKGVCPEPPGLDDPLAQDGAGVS

Adenosine receptor A1 = molecular target: T1, Adenosine receptor A1 (Homo sapiens, UniProt P30542); assay: Displacement of [3H]-DPCPX from human adenosine A1 receptor after 1 hr
T1 sequence (P30542 whole entry): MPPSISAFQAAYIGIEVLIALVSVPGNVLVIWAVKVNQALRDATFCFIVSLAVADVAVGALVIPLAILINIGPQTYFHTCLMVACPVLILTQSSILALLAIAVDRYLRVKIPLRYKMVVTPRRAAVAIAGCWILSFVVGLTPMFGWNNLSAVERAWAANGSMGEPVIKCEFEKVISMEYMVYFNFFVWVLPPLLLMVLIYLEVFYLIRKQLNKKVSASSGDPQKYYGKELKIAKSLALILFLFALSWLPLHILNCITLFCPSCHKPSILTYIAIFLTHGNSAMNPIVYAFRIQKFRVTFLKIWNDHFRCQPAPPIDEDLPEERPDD
In short: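 Human A1 receptor membranes, diluted in HEPES 50 mM, NaCl 100 mM, MgCl2 1 mM, were incubated with [3H]-DPCPX (4.8 nM final) and test compound for 1 h at room temperature with orbital shaking. Reactions were filtered on polyethyleneimine-treated filter plates, air dried and counted by scintillation. Values given as Ki.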

Adenosine receptor A2b [2] = molecular target: T2, Adenosine receptor A2b (Homo sapiens, UniProt P29275); assay: Inhibition of human adenosine A2B receptor expressed in CHO cells assessed as decrease in cellular cAMP level after 20 to 25 mins; format: functional, cell-based
T2 sequence (P29275 whole entry): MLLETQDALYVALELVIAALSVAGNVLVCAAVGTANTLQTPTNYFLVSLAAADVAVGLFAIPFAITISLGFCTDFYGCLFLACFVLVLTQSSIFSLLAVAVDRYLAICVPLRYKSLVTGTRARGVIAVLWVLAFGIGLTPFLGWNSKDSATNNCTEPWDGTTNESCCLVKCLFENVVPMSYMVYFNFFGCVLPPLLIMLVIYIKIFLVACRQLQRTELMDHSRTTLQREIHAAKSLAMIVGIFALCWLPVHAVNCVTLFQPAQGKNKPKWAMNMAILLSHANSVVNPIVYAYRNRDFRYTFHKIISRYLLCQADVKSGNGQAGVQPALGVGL

Adenosine receptor A2b [3] = molecular target: T2, Adenosine receptor A2b; assay: Displacement of [3H]ZM241385 from human adenosine A2B receptor expressed in CHO cells after 1 hr; format: cell-based
In short: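 Whole CHO cells expressing human A2B were harvested mechanically at 80% confluence, frozen in aliquots and resuspended in assay buffer on the day of assay. Cells were incubated with [3H]-ZM241385 (30 nM final) and test compound for 1 h at room temperature with orbital shaking. Reactions were filtered on polyethyleneimine-treated plates and counted by scintillation. Values given as Ki.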

Cytochrome P450 2C19, sequence (P33261 whole entry): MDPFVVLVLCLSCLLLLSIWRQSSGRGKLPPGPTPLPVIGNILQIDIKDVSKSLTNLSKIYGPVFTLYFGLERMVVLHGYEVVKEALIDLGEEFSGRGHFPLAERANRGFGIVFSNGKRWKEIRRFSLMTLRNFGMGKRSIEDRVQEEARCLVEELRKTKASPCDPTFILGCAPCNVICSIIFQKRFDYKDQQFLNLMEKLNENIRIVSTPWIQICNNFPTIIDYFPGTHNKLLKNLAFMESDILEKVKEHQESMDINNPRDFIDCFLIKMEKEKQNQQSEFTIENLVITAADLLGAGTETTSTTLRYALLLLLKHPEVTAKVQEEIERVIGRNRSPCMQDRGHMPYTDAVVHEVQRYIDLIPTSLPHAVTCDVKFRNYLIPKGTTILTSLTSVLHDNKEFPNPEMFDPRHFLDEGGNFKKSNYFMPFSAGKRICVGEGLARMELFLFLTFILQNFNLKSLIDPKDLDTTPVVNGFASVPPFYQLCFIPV
Cytochrome P450 2D6, sequence (P10635 whole entry): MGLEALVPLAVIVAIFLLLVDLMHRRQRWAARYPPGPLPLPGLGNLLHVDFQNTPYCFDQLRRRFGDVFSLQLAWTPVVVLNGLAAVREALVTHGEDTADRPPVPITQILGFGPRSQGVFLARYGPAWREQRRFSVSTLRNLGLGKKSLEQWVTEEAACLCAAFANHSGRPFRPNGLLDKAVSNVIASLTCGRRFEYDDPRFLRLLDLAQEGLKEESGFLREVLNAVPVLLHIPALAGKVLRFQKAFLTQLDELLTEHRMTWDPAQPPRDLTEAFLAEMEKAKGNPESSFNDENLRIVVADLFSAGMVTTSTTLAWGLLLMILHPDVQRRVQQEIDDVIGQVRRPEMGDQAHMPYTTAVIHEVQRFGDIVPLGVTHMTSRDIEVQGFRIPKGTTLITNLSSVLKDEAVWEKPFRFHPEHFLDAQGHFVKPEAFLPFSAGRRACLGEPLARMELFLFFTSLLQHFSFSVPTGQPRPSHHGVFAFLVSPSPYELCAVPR
Cytochrome P450 3A4, sequence (P08684 whole entry): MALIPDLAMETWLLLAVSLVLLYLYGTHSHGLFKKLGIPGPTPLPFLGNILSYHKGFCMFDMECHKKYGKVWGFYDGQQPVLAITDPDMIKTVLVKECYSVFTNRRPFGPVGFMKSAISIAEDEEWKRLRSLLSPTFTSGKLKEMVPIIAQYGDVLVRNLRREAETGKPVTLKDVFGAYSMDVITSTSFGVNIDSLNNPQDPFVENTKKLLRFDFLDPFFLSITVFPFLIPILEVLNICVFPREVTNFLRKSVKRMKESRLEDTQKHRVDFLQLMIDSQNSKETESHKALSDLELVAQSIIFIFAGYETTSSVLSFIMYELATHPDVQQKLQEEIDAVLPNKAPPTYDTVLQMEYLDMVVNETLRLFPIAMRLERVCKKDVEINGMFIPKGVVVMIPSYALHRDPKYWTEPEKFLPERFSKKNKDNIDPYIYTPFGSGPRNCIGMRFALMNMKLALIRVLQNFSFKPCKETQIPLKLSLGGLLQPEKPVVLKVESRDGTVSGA

Row | SMILES | Ki (Adenosine receptor A2a) | Ki (Adenosine receptor A1) | IC50 (Adenosine receptor A2b [2]) | other results
1 | CCN(C(C)=O)c1ccc(OC)c2nc(NC(=O)c3ccnn3C)sc12 | – | – | – | IC50 (Cytochrome P450 2D6): > 50000 nM; IC50 (Cytochrome P450 3A4): > 50000 nM; IC50 (Cytochrome P450 2C19): > 50000 nM; IC50 (Cytochrome P450 2C9): > 50000 nM; IC50 [1]: > 100000 nM; Activity (Salmonella typhimurium): Non-toxic
2 | CCN(C(C)=O)c1ccc(OC)c2nc(NC(=O)[C@H]3CC[C@@H](NS(=O)(=O)c4cccc(C(F)(F)F)c4)CC3)sc12 | 110 nM | 46 nM | 16 nM | –
3 | CCN(C(C)=O)c1ccc(OC)c2nc(NC(=O)[C@@H]3CCN(S(=O)(=O)c4cccc(C(F)(F)F)c4)C3)sc12 | 600 nM | 220 nM | 42 nM | –
4 | CCN(C(C)=O)c1ccc(OC)c2nc(NC(=O)[C@@H]3CCN(C(=O)c4cccc(C(F)(F)F)c4)C3)sc12 | 2040 nM | 100 nM | 14 nM | Ki (Adenosine receptor A2b [3]): 18 nM
5 | CCN(C(C)=O)c1ccc(OC)c2nc(NC(=O)[C@H]3CCN(C(=O)c4cccc(C(F)(F)F)c4)C3)sc12 | 710 nM | 120 nM | 41 nM | –
6 | CCN(C(C)=O)c1ccc(OC)c2nc(NC(=O)[C@@H]3CC[C@H](NC(=O)c4cccc(C(F)(F)F)c4)C3)sc12 | 81 nM | 61 nM | 8 nM | –
7 | CCN(C(C)=O)c1ccc(OC)c2nc(NC(=O)[C@@H]3CC[C@@H](NC(=O)c4cccc(C(F)(F)F)c4)C3)sc12 | 31 nM | 31 nM | 8 nM | –
8 | CCN(C(C)=O)c1ccc(OC)c2nc(NC(=O)[C@@H]3CCN(Cc4cccc(C(F)(F)F)c4)C3)sc12 | – | – | 72 nM | –
9 | CCN(C(C)=O)c1ccc(OC)c2nc(NC(=O)C3CCN(C(=O)c4cccc(C(F)(F)F)c4)CC3)sc12 | 230 nM | 2 nM | 17 nM | –
10 | CCN(C(C)=O)c1ccc(OC)c2nc(NC(=O)C3CCN(S(=O)(=O)c4cccc(C(F)(F)F)c4)CC3)sc12 | 1040 nM | 78 nM | 49 nM | –
11 | CCN(C(C)=O)c1ccc(OC)c2nc(NC(=O)C3CCN(Cc4cccc(C(F)(F)F)c4)CC3)sc12 | 1000 nM | 10 nM | 44 nM | –
12 | CCN(C(C)=O)c1ccc(OC)c2nc(NC(=O)[C@H]3CC[C@H](NC(=O)c4cccc(C(F)(F)F)c4)CC3)sc12 | 470 nM | 7 nM | 28 nM | –
13 | CCN(C(C)=O)c1ccc(OC)c2nc(NC(=O)[C@H]3CC[C@@H](NC(=O)c4cccc(C(F)(F)F)c4)CC3)sc12 | 52 nM | 20 nM | 26 nM | –
14 | CCN(C(C)=O)c1ccc(OC)c2nc(NC(=O)N3CCC(O)(c4cccc(C(F)(F)F)c4)CC3)sc12 | 210 nM | 19 nM | 8 nM | Ki (Adenosine receptor A2b [3]): 5 nM
15 | CCN(C(C)=O)c1ccc(OC)c2nc(NC(=O)N3CCC(c4cccc(C(F)(F)F)c4)CC3)sc12 | 240 nM | 5 nM | 18 nM | –
16 | CCN(C(C)=O)c1ccc(OC)c2nc(NC(=O)N3CCC(S(=O)(=O)c4cccc(C(F)(F)F)c4)CC3)sc12 | 530 nM | 690 nM | 20 nM | –
17 | CCN(C(C)=O)c1ccc(OC)c2nc(NC(=O)[C@@H]3CC[C@H](NCc4cccc(C(F)(F)F)c4)C3)sc12 (relative stereo) | 180 nM | 220 nM | 19 nM | –
